From ChEMBL document CHEMBL1275455, “Resistance and virulence of Pseudomonas aeruginosa clinical strains overproducing the MexCD-OprJ efflux pump” (2008)
In brackets after ≈: the same amount, converted by molar mass.

Legend:
[1] = system: Pseudomonas aeruginosa; test: Antibacterial activity against Pseudomonas aeruginosa EryR by twofold serial dilution method; format: functional
Procedure, shortened: (§1)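 MIC by twofold serial dilution in Mueller-Hinton agar with adjusted Ca2+ and Mg2+, spotted with a Steers multiple inoculator at about 10^4 CFU per spot. Plates were incubated at 37°C and read visually at 18 and 24 h. Values are modal MICs of three independent determinations.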

[2] = system: Pseudomonas aeruginosa; test: microbe, parasite or virus in culture; conditions: 2126
[3] = system: Pseudomonas aeruginosa; test: Antibacterial activity against Pseudomonas aeruginosa PAO1 by twofold serial dilution method; format: functional; procedure, shortened: as §1
[4] = system: Pseudomonas aeruginosa; test: Antibacterial activity against Pseudomonas aeruginosa 3308 by twofold serial dilution method; format: functional
Procedure, shortened: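 MIC by serial twofold agar dilution in cation-adjusted Mueller-Hinton agar, about 10^4 CFU per spot applied with Steers multiple inoculator; plates at 37°C, read visually at 18 and 24 h. Modal values of three independent determinations. For pNF225 carriers, 150 μg/ml ticarcillin was added to growth cultures.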

[5] = system: Pseudomonas aeruginosa; test: Antibacterial activity against Pseudomonas aeruginosa FK06 by twofold serial dilution method; format: functional; procedure, shortened: as §1
[6] = system: Pseudomonas aeruginosa; test: Antibacterial activity against Pseudomonas aeruginosa 1956 by twofold serial dilution method; format: functional; procedure, shortened: as §1
[7] = system: Pseudomonas aeruginosa; test: Antibacterial activity against Pseudomonas aeruginosa FE60 by twofold serial dilution method; format: functional; procedure, shortened: as §1
[8] = system: Pseudomonas aeruginosa; test: microbe, parasite or virus in culture; conditions: 2439
[9] = system: Pseudomonas aeruginosa; test: Activity of beta-lactamase AmpC in Pseudomonas aeruginosa EryR by spectrophotometry
Procedure, shortened: (§2)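 Crude French press lysates tested spectrophotometrically with nitrocefin; activity in nmol nitrocefin·min−1·mg protein−1. Induced activity obtained by adding 50 μg/ml cefoxitin to MHB culture 3 h before end of incubation; uninduced without. Triplicate measurements per strain; run-to-run variation under 15%.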

[10] = system: Pseudomonas aeruginosa PAO1; test: Activity of beta-lactamase AmpC in Pseudomonas aeruginosa PAO1 by spectrophotometry; procedure, shortened: as §2
[11] = system: Pseudomonas aeruginosa; test: Activity of beta-lactamase AmpC in Pseudomonas aeruginosa 3308 by spectrophotometry; procedure, shortened: as §2
[12] = system: Pseudomonas aeruginosa; test: Activity of beta-lactamase AmpC in Pseudomonas aeruginosa 1956 by spectrophotometry; procedure, shortened: as §2
[13] = system: Pseudomonas aeruginosa; test: Activity of beta-lactamase AmpC in Pseudomonas aeruginosa 2439 by spectrophotometry; procedure, shortened: as §2
[14] = system: Pseudomonas aeruginosa; test: Activity of beta-lactamase AmpC in Pseudomonas aeruginosa 2126 by spectrophotometry; procedure, shortened: as §2
[15] = system: Pseudomonas aeruginosa; test: Antibacterial activity against Pseudomonas aeruginosa 2126 harboring pNF225 carrying nfxB by twofold serial dilution method; format: functional
Procedure, shortened: (§3)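 nfxB plasmid pNF225 was electroporated into the strains and kept by adding 150 μg/ml ticarcillin to growth media. MIC by twofold serial dilution in cation-adjusted Mueller-Hinton agar, about 10^4 CFU per spot by Steers inoculator, at 37°C. Plates were read visually at 18 and 24 h. Values are modal MICs of three independent determinations.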

[16] = system: Pseudomonas aeruginosa; test: Antibacterial activity against Pseudomonas aeruginosa EryR harboring pNF225 carrying nfxB by twofold serial dilution method; format: functional; procedure, shortened: as §3
[17] = system: Pseudomonas aeruginosa; test: Antibacterial activity against Pseudomonas aeruginosa 2439 harboring pNF225 carrying nfxB by twofold serial dilution method; format: functional; procedure, shortened: as §3
[18] = system: Pseudomonas aeruginosa; test: Antibacterial activity against Pseudomonas aeruginosa 3308 harboring pNF225 carrying nfxB by twofold serial dilution method; format: functional; procedure, shortened: as §3
[19] = system: Pseudomonas aeruginosa; test: Antibacterial activity against Pseudomonas aeruginosa FK06 harboring pNF225 carrying nfxB by twofold serial dilution method; format: functional; procedure, shortened: as §3
[20] = system: Pseudomonas aeruginosa; test: Antibacterial activity against Pseudomonas aeruginosa 1956 harboring pNF225 carrying nfxB by twofold serial dilution method; format: functional; procedure, shortened: as §3

Row | Compound | MIC [1] [µg/mL] | MIC [2] [µg/mL] | MIC [3] [µg/mL] | MIC [4] [µg/mL] | MIC [5] [µg/mL] | MIC [6] [µg/mL] | MIC [7] [µg/mL] | MIC [8] [µg/mL] | Activity [9] [nmol/min/mg] | Activity [10] [nmol/min/mg] | Activity [11] [nmol/min/mg] | Activity [12] [nmol/min/mg] | Activity [13] [nmol/min/mg] | Activity [14] [nmol/min/mg] | MIC [15] [µg/mL] | MIC [16] [µg/mL] | MIC [17] [µg/mL] | MIC [18] [µg/mL] | MIC [19] [µg/mL] | MIC [20] [µg/mL]
1 | CO/N=C(\C(=O)N[C@@H]1C(=O)N2C(C(=O)[O-])=C(C[N+]3(C)CCCC3)CS[C@H]12)c1csc(N)n1 | 8 (≈ 16.6 µM) | 8 (≈ 16.6 µM) | 2 (≈ 4.16 µM) | 4 (≈ 8.32 µM) | 8 (≈ 16.6 µM) | 2 (≈ 4.16 µM) | 2 (≈ 4.16 µM) | 8 (≈ 16.6 µM) |  |  |  |  |  |  |  |  |  |  |  | 
2 | O=C(Cc1cccs1)N[C@@H]1C(=O)N2C(C(=O)O)=C(/C=C/c3ccc([N+](=O)[O-])cc3[N+](=O)[O-])CS[C@H]12 |  |  |  |  |  |  |  |  | 3110 | 1820 | 2670 | 4550 | 2680 | 5140 |  |  |  |  |  | 
3 | NCC[C@H](O)C(=O)N[C@@H]1C[C@H](N)[C@@H](O[C@H]2O[C@H](CN)[C@@H](O)[C@H](O)[C@H]2O)[C@H](O)[C@H]1O[C@H]1O[C@H](CO)[C@@H](O)[C@H](N)[C@H]1O [AMIKACIN] | 2 (≈ 3.42 µM) | 1 (≈ 1.71 µM) | 4 (≈ 6.83 µM) | 0.5 (≈ 0.854 µM) | 1 (≈ 1.71 µM) | 1 (≈ 1.71 µM) | 1 (≈ 1.71 µM) | 1 (≈ 1.71 µM) |  |  |  |  |  |  | 2 (≈ 3.42 µM) | 8 (≈ 13.7 µM) | 2 (≈ 3.42 µM) | 1 (≈ 1.71 µM) | 1 (≈ 1.71 µM) | 2 (≈ 3.42 µM)
4 | C[C@H]1[C@H](NC(=O)/C(=N\OC(C)(C)C(=O)O)c2csc(N)n2)C(=O)N1S(=O)(=O)O [AZTREONAM] | 1 (≈ 2.3 µM) | 1 (≈ 2.3 µM) |  | 1 (≈ 2.3 µM) | 1 (≈ 2.3 µM) | 1 (≈ 2.3 µM) | 4 (≈ 9.19 µM) | 1 (≈ 2.3 µM) |  |  |  |  |  |  |  |  |  | 4 (≈ 9.19 µM) | 4 (≈ 9.19 µM) | 
5 | O=C(N[C@H](CO)[C@H](O)c1ccc([N+](=O)[O-])cc1)C(Cl)Cl [CHLORAMPHENICOL] | 128 (≈ 396 µM) | 128 (≈ 396 µM) | 64 (≈ 198 µM) | 128 (≈ 396 µM) | 128 (≈ 396 µM) | 128 (≈ 396 µM) | 64 (≈ 198 µM) | 128 (≈ 396 µM) |  |  |  |  |  |  | 32 (≈ 99 µM) | 32 (≈ 99 µM) | 64 (≈ 198 µM) | 64 (≈ 198 µM) | 64 (≈ 198 µM) | 64 (≈ 198 µM)
6 | O=C(O)c1cn(C2CC2)c2cc(N3CCNCC3)c(F)cc2c1=O [CIPROFLOXACIN] |  |  |  |  |  | 1 (≈ 3.02 µM) | 0.12 (≈ 0.362 µM) |  |  |  |  |  |  |  |  |  |  | 0.12 (≈ 0.362 µM) |  | 
7 | C[C@@H](O)[C@H]1C(=O)N2C(C(=O)O)=C(SCCNC=N)C[C@H]12 [IMIPENEM ANHYDROUS] | 0.5 (≈ 1.67 µM) | 0.5 (≈ 1.67 µM) | 2 (≈ 6.68 µM) | 0.12 (≈ 0.401 µM) | 0.5 (≈ 1.67 µM) | 2 (≈ 6.68 µM) | 2 (≈ 6.68 µM) | 0.5 (≈ 1.67 µM) |  |  |  |  |  |  | 1 (≈ 3.34 µM) | 2 (≈ 6.68 µM) | 2 (≈ 6.68 µM) | 2 (≈ 6.68 µM) | 2 (≈ 6.68 µM) | 4 (≈ 13.4 µM)
8 | CC1(C)S[C@@H]2[C@H](NC(=O)[C@H](C(=O)O)c3ccsc3)C(=O)N2[C@H]1C(=O)O [TICARCILLIN] | 2 (≈ 5.2 µM) | 4 (≈ 10.4 µM) | 16 (≈ 41.6 µM) | 2 (≈ 5.2 µM) | 4 (≈ 10.4 µM) | 8 (≈ 20.8 µM) | 16 (≈ 41.6 µM) | 4 (≈ 10.4 µM) |  |  |  |  |  |  |  |  |  |  |  | 
9 | NC[C@H]1O[C@H](O[C@H]2[C@H](O)[C@@H](O[C@H]3O[C@H](CO)[C@@H](O)[C@H](N)[C@H]3O)[C@H](N)C[C@@H]2N)[C@H](N)C[C@@H]1O [TOBRAMYCIN] | 0.25 (≈ 0.535 µM) | 0.25 (≈ 0.535 µM) | 0.5 (≈ 1.07 µM) | 0.12 (≈ 0.257 µM) | 0.25 (≈ 0.535 µM) | 0.25 (≈ 0.535 µM) | 0.25 (≈ 0.535 µM) | 0.25 (≈ 0.535 µM) |  |  |  |  |  |  | 0.5 (≈ 1.07 µM) | 1 (≈ 2.14 µM) | 0.5 (≈ 1.07 µM) | 0.25 (≈ 0.535 µM) | 0.25 (≈ 0.535 µM) | 0.5 (≈ 1.07 µM)
10 | GENTAMICIN | 1 |  | 2 | 0.25 |  | 1 | 0.25 |  |  |  |  |  |  |  | 2 | 2 | 2 | 1 |  | 2
